KCNQ1 inh = blocks the human KCNQ1 potassium channel; B-score at 10 µM; CHO-K1 KCNQ1, FluxOR thallium flux fluorescence; stronger effect = higher value; actives 1.3% (n = 310,000); P51787;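 active = compounds whose thallium flux B-score, printed positive for inhibition, exceeds three library SD while starting fluorescence stays within three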;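 note: channel opened by potassium depolarization with thallium stimulus after 20 min compound exposure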
KCNQ1 act = potentiates or activates the human KCNQ1 potassium channel; P51787; actives 0.35% (n = 310,000); AID 2648; B-score at 10 µM; CHO-K1 KCNQ1, thallium flux FluxOR fluorescence; stronger effect = higher value;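 active = fluorescence ratio B-score, a plate-corrected score, at least three library SD, with initial intensity B-score within 5 SD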
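assay system = CHO-K1 cells stably expressing KCNQ1 | medium = assay buffer, equal DMSO in all wells | timing = 37 °C overnight plating, 90-min dark dye load, 20-min compound pretreatment | measured by = kinetic FluxOR thallium fluorescence, 10-s 1-Hz baseline, 110-s post-stimulus read | measure = fluorescence change relative to baseline, converted to B score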
KCNK9 block = human KCNK9 channel inhibition; Q9NPC2; HEK293 KCNK9, FluxOR thallium flux fluorescence; stronger effect = lower value; B-score at 10 µM; actives 1.2% (n = 310,000);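 active = ratio B-score over 3 SD below the library mean, with starting fluorescence within 5 SD of its mean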;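 note: negative B-score means less thallium flux so channel inhibition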
hERG rescue = shields human hERG channel from block by proarrhythmic agents; Q12809; AID 1511; CHO-hERG, FluxOR thallium flux, dofetilide IC70 present; actives 0.51% (n = 310,000); activation (rescue from dofetilide block), less the hit threshold, % at 10 µM;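 active = activation above the mean of controls blocked by dofetilide plus 5 SD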;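 note: thallium influx through hERG after potassium depolarization seen as dye fluorescence rise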
KCNK3 block = human KCNK3 channel inhibition, primary screen; actives 0.84% (n = 340,000); CHO-KCNK3 thallium flux, FluxOR fluorescence; stronger effect = lower value; B-score at 10 µM;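 active = B-score under library mean minus 4 SD, starting fluorescence ratio at most library mean plus 5 SD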;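 note: more negative B-score means stronger inhibition of thallium flux through KCNK3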
KCNQ1 block val = confirmation of human KCNQ1 potassium channel inhibitors. shares compounds with KCNQ1 inh. KCNQ1 cell line, FluxOR thallium flux fluorescence. inhibition, % at 10 µM. actives 93% (n = 1,600). AID 588353;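 active = primary screen active, with duplicate mean exceeding buffer control mean plus 3 SD of buffer wells, cut at about 28% in these data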;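 note: 0% = buffer control ratio and 100% = XE991 inhibitor control ratio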
CHO KCNQ1 ctr = KCNQ1 inhibitor counter-screen hit in parental CHO cells; shares compounds with KCNQ1 inh; parental CHO-K1, FluxOR thallium flux fluorescence ratio; stronger effect = lower value; zero means no signal rise above baseline; fluorescence ratio (Tl flux) at 10 µM; actives 21% (n = 1,600);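 active = mean of duplicate thallium-flux fluorescence ratios in parental host cells more than 5 SD below the buffer control mean, cut at about 0.38 in these data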;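 note: ratio is peak minus minimum fluorescence divided by baseline fluorescence; actives read low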
KCNQ1 APC inh = confirmation of human KCNQ1 potassium channel inhibitors by electrophysiology; shares compounds with KCNQ1 inh; KCNQ1-CHO cells, automated patch clamp current; calls only at 10 µM; actives 20% (n = 490); AID 624120;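 active = KCNQ1 current drop exceeding 3 SD of negative control wells, seen in both duplicate runs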;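 note: steady state current during a 2 s step from -80 to +40 mV; negative values mean current inhibition and positive values mean potentiation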
KCNQ2 spec = selectivity of KCNQ1 inhibitors: inhibition of rat KCNQ2 channel. shares compounds with KCNQ1 inh. KCNQ2 cells, FluxOR thallium flux fluorescence. inhibition, % at 10 µM. actives 71% (n = 1,600). AID 651746;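 active = mean percent inhibition of the KCNQ2 thallium signal more than 5 SD above the buffer-only control wells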;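 note: KCNQ2 expressed in CHO cells; 0% = buffer control wells and 100% = XE-991 inhibitor control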
KCNQ1 KCNE1 spec = KCNQ1 inhibitor that also blocks human KCNQ1/KCNE1 channel; shares compounds with KCNQ1 inh; actives 77% (n = 1,600); KCNQ1/KCNE1 cells, FluxOR thallium flux fluorescence; inhibition, % at 10 µM;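 active = mean percent inhibition of duplicate wells above the buffer-only control mean plus 3 SD of those controls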;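 note: 0% = buffer only wells and 100% = XE-991 inhibitor control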
Target sequence (P51787 whole entry, looked up): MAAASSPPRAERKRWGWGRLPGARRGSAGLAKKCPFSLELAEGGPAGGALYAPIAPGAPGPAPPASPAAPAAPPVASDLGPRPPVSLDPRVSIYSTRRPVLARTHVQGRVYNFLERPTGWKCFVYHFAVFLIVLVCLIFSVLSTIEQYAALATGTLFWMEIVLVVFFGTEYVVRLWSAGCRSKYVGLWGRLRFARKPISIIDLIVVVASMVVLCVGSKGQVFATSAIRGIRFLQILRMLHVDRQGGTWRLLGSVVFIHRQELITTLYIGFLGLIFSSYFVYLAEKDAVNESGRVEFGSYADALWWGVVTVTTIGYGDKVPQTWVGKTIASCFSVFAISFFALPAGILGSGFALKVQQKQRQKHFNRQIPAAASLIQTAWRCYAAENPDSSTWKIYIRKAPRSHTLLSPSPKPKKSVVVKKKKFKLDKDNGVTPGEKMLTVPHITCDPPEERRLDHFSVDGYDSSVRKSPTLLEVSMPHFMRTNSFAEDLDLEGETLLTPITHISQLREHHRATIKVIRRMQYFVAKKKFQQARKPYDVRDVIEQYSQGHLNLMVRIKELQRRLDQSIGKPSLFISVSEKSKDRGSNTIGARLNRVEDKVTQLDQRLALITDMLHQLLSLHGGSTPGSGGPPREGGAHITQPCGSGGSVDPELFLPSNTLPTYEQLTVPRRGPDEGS
* = called active by the depositor; i = inactive; . = no result given; + = active, no number. Most compounds without a hit are left out; they make up all but 3.1% or so of the library.

SMILES	KCNQ1 inh	KCNQ1 act	KCNK9 block	hERG rescue	KCNK3 block	KCNQ1 block val	CHO KCNQ1 ctr	KCNQ2 spec	KCNQ1 KCNE1 spec	others
O=C(CCC(=O)Nc1cccc(Cl)c1)N/N=C/c1cc([N+](=O)[O-])ccc1O	i	i	i	-6	i	.	.	.	.
CCOC(=O)c1cc(C#N)c(Oc2ccccc2OC)nc1-c1ccccc1	7*	i	i	-6	i	92*	0.42	80%*	94%*	KCNQ1 APC inh=i
CCOc1ccc(OCCN2CCCCC2)cc1	i	i	i	-4	i	.	.	.	.
COc1ccc(-c2csc3ncnc(N4CCN(c5cccc(C)c5C)CC4)c23)cc1	7*	i	i	-15	i	94*	0.43	68%*	148%*	KCNQ1 APC inh=i
CC(C)CCOc1cccc(OCC(=O)Nc2ccncc2)c1	12*	i	i	-14	i	106*	0.45	i	40%*	KCNQ1 APC inh=i
COc1cccc(-c2cc3nc(-c4ccccc4)cc(N4CCCC(O)C4)n3n2)c1 (configuration not stated)	9*	i	i	-20	i	85*	0.44	134%*	182%*
O=C(Nc1cccc(F)c1)N(Cc1ccc(Cl)cc1)CC(O)C(F)(F)F (configuration not stated)	8*	i	i	-12	i	72*	0.51	i	56%*
CCOC(=O)C1=C(CSc2nc3c(cc2C#N)CN(C)CC3)OC(N)=C(C#N)C1c1ccc(Cl)cc1 (configuration not stated)	i	i	i	-7	i	.	.	.	.
S=C(NCc1ccccc1)Nc1ccc(Oc2ccccc2)cc1	7*	i	i	-4	i	94*	0.43	74%*	49%*	KCNQ1 APC inh=i
CC(C)Cn1c(N)c(C(=O)COC(=O)CC23CC4CC(CC(C4)C2)C3)c(=O)n(C)c1=O	12*	i	i	-17	i	144*	0.3*	124%*	186%*
CC(=O)Nc1ccc(S(=O)(=O)N(C)CC(=O)N/N=C/c2ccncc2)cc1	i	i	i	-12	i	.	.	.	.
CCOC(=O)c1ccccc1NC(=O)N1CCn2c(C)ccc2C1CC (configuration not stated)	i	i	i	-14	i	.	.	.	.
c1ccc(CNc2c3ccccc3nc3ccccc23)cc1	8*	i	i	-24	i	39*	0.41	66%*	48%*
O=C(COc1ccccc1)Nc1cccc(-c2nc3ccccc3[nH]2)c1	6*	i	i	-15	i	52*	0.47	78%*	80%*
COc1ccc(-c2csc3ncnc(N4CCN(c5ccccc5Cl)CC4)c23)cc1	9*	i	i	-11	i	105*	0.38*	96%*	90%*
O=C(NC(CC(=O)N1CCCC(C(F)(F)F)C1)c1ccccc1)c1ccccc1Cl (configuration not stated)	i	i	i	-8	i	.	.	.	.
Cc1ccc(S(=O)(=O)N(C)C)cc1NC(=O)CSc1nc2ccccc2c(=O)n1CC1CCCO1 (configuration not stated)	i	i	i	-14	i	.	.	.	.
O=C(Nc1ccc(Br)c(C(F)(F)F)c1)c1ccccc1	6*	i	-7.7*	-14	i	125*	0.4	137%*	110%*	KCNQ1 APC inh=i
O=C(c1cccc(NS(=O)(=O)c2ccc(F)c(F)c2)c1)N1CCN(C(c2ccccc2)c2ccccc2)CC1	11*	i	i	-15	i	131*	0.4	109%*	155%*	KCNQ1 APC inh=i
O=C(NCCOc1ccc(F)cc1)c1ccccc1SCc1ccccc1	7*	i	i	-25	i	102*	0.48	106%*	169%*	KCNQ1 APC inh=+
O=C(c1cc2ccccc2o1)N(Cc1ccco1)Cc1cccs1	7*	i	i	-20	i	120*	0.36*	91%*	190%*
CC(OC(=O)CCc1ccccc1)C(=O)Nc1ccc(Cl)cn1 (configuration not stated)	i	i	i	-10	i	.	.	.	.
Cc1nn(-c2ccccc2)c(Cl)c1C(=O)OCC(=O)NCCc1ccc(S(N)(=O)=O)cc1	.	.	.	.	i	.	.	.	.
Cc1nc(-c2c(C(F)(F)F)noc2-c2ccc(O)cc2O)cs1	i	i	i	-11	i	.	.	.	.
O=C(NC1CCCN(Cc2ccc(Cl)cc2)C1)c1ccoc1 (configuration not stated)	i	i	i	-7	i	.	.	.	.
SMILES	KCNQ1 inh	KCNQ1 act	KCNK9 block	hERG rescue	KCNK3 block	KCNQ1 block val	CHO KCNQ1 ctr	KCNQ2 spec	KCNQ1 KCNE1 spec	others
COc1cccc(C(=O)Nc2ccc3nc(N4CCOCC4)cc(C)c3c2)c1	7*	i	i	-16	i	+	0.46	i	i	KCNQ1 APC inh=i
Cn1nccc1C(=O)NC1CCCc2c1cnn2-c1ccc(C(C)(C)C)cc1 (configuration not stated)	9*	i	i	-14	i	94*	0.52	93%*	43%*	KCNQ1 APC inh=i
O=C(NCc1ccco1)c1ccccc1Nc1ccc(F)cc1	7*	i	i	-14	i	105*	0.41	63%*	91%*	KCNQ1 APC inh=+
COCCn1c(C)cc(C(=O)COC(=O)/C=C/c2ccc(OC)cc2OC)c1C	.	.	.	.	i	.	.	.	.
CC(C)(CCl)C(=O)Nc1ccc(C(F)(F)F)cc1	6*	i	i	-4	i	56*	0.5	66%*	68%*
CCOC(=O)[C@@H]1[C@H]2COc3ccc(Br)cc3[C@@H]2N2C(=O)N(c3cccc(Cl)c3)C(=O)[C@]12C	i	i	i	-5	i	.	.	.	.
O=C(Oc1ccc2ccccc2c1Cl)N1CCCC1	i	i	i	-10	i	.	.	.	.
O=C(Nc1ccccc1N1CCCCC1)c1ccccc1F	6*	i	i	-7	i	102*	0.37*	76%*	144%*
CCN=C(NCC)SC1CC(=O)N(c2cccc(OC)c2)C1=O (configuration not stated)	11*	i	i	-23	i	64*	0.44	71%*	62%*
CCN1C(=O)[C@H]2[C@H]3CN=C(SCc4ccc(Cl)cc4)N3[C@@](C)(C(=O)OC)[C@H]2C1=O	.	.	.	.	i	.	.	.	.
CC1CC(C)CN(CC(=O)N2CCCc3c2c(=O)oc2ccc(OCc4ccccc4)cc32)C1 (configuration not stated)	9*	i	i	-14	i	110*	0.4	100%*	151%*
COc1ccc(-c2ccc(SCC(=O)c3cccs3)nn2)cc1OC	i	i	i	-10	i	.	.	.	.
Cc1ccc(S(=O)(=O)N(C)CCN(C)S(=O)(=O)c2ccc(C)cc2)cc1	.	.	.	.	i	.	.	.	.
CCc1ccccc1N1CCN(S(=O)(=O)c2cc(OC)ccc2OC)CC1	6*	i	i	-15	i	106*	0.43	95%*	142%*	KCNQ1 APC inh=+

High-throughput results as filed in PubChem.
